Test results from ChEMBL document CHEMBL1687785, “ampG gene of Pseudomonas aeruginosa and its role in β-lactamase expression” (2010).
Converted amounts (≈) assume the structure as drawn.

Legend:
Assay type in all cases: functional
Pseudomonas aeruginosa [1] = assay: Antimicrobial activity against Pseudomonas aeruginosa isolate 14 obtained from cystic fibrosis patients after 16 to 20 hrs by broth microdilution method in presence of 120 uM carbonyl cyanide m-chlorophenyl-hydrazone
Procedure, shortened: (§1)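 CLSI broth microdilution in Mueller-Hinton broth with CCCP added from a 10 mM DMSO stock to 120 μM final, alongside 2-fold serial antibiotic dilutions. Inoculum from starter cultures grown to OD600 0.5. MIC is the lowest concentration preventing growth after 16-20 h at 37°C. Triplicate.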

Pseudomonas aeruginosa [2] = assay: Antimicrobial activity against ampG deficient Pseudomonas aeruginosa PAO1 after 16 to 20 hrs by broth microdilution method
Procedure, shortened: (§2)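 CLSI broth microdilution in Mueller-Hinton broth, serial 2-fold antibiotic dilutions. Inoculum about 10^4 cells per well, taken from starter cultures grown to OD600 0.5. MIC was the lowest antibiotic concentration preventing growth after 16 to 20 h at 37°C. Each MIC was determined in triplicate.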

Pseudomonas aeruginosa [3] = assay: Antimicrobial activity against Pseudomonas aeruginosa isolate 5 obtained from cystic fibrosis patients after 16 to 20 hrs by broth microdilution method; procedure, shortened: as §2
Pseudomonas aeruginosa [4] = assay: Antimicrobial activity against ampD, ampDh2, ampDh3 and ampGh1 deficient Pseudomonas aeruginosa PAO1 after 16 to 20 hrs by broth microdilution method; procedure, shortened: as §2
Pseudomonas aeruginosa [5] = assay: Antimicrobial activity against Pseudomonas aeruginosa isolate 1 obtained from cystic fibrosis patients after 16 to 20 hrs by broth microdilution method in presence of 120 uM carbonyl cyanide m-chlorophenyl-hydrazone; procedure, shortened: as §1
Pseudomonas aeruginosa [6] = assay: Antimicrobial activity against Pseudomonas aeruginosa PAK after 16 to 20 hrs by broth microdilution method in presence of 120 uM carbonyl cyanide m-chlorophenyl-hydrazone; procedure, shortened: as §1
Pseudomonas aeruginosa [7] = assay: Antimicrobial activity against Pseudomonas aeruginosa isolate 7 obtained from cystic fibrosis patients after 16 to 20 hrs by broth microdilution method; procedure, shortened: as §2
Pseudomonas aeruginosa [8] = assay: Antimicrobial activity against ampD, ampDh2, ampDh3 and ampG deficient Pseudomonas aeruginosa PAO1 harboring pZY0901 conferring resistance to gentamycin after 16 to 20 hrs by broth microdilution method in presence of 120 uM carbonyl cyanide m-chlorophenyl-hydrazone
Procedure, shortened: (§3)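 CLSI broth microdilution in Mueller-Hinton broth with serial antibiotic dilutions. CCCP was added from a 10 mM DMSO stock to 120 μM final, then the bacterial culture was added as inoculum (about 10^4 cells from OD600 0.5 starter cultures). MIC was the lowest concentration preventing growth after 16 to 20 h at 37°C, run in triplicate.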

Pseudomonas aeruginosa [9] = assay: Antimicrobial activity against ampD, […], ampDh2 deficient Pseudomonas aeruginosa PAO1 after 16 to 20 hrs by broth microdilution method; procedure, shortened: as §2
Pseudomonas aeruginosa [10] = assay: Antimicrobial activity against ampGh1 deficient Pseudomonas aeruginosa PAK after 16 to 20 hrs by broth microdilution method in presence of 120 uM carbonyl cyanide m-chlorophenyl-hydrazone; procedure, shortened: as §3
Pseudomonas aeruginosa [11] = assay: Antimicrobial activity against Pseudomonas aeruginosa isolate 15 obtained from cystic fibrosis patients after 16 to 20 hrs by broth microdilution method
Procedure, shortened: (§4)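 CLSI broth microdilution: 2-fold serial antibiotic dilutions in Mueller-Hinton broth, inoculated with about 10^4 cells per 100 μl from starter cultures grown to OD600 0.5. MIC is the lowest concentration preventing growth after 16-20 h at 37°C. Triplicate.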

Pseudomonas aeruginosa [12] = assay: Antimicrobial activity against ampG deficient Pseudomonas aeruginosa PAO1 harboring pZY0901 conferring resistance to gentamycin after 16 to 20 hrs by broth microdilution method; procedure, shortened: as §2
Escherichia coli = assay: Antimicrobial activity against tetracycline resistant Escherichia coli SNO301-1 harboring pEC1C carrying ampC, ampR from Enterobacter cloacae after 16 to 20 hrs by broth microdilution method
Procedure, shortened: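 CLSI broth microdilution: serial 2-fold β-lactam dilutions in Mueller-Hinton broth, inoculum about 10^4 cells from starter cultures at OD600 0.5; MIC read as lowest concentration preventing growth after 16 to 20 h at 37°C; triplicate determinations.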

Pseudomonas aeruginosa [13] = assay: Antimicrobial activity against Pseudomonas aeruginosa isolate 3 obtained from cystic fibrosis patients after 16 to 20 hrs by broth microdilution method; procedure, shortened: as §2
Pseudomonas aeruginosa [14] = assay: Antimicrobial activity against ampD, ampDh2, ampDh3 and ampG deficient Pseudomonas aeruginosa PAO1 after 16 to 20 hrs by broth microdilution method in presence of 120 uM carbonyl cyanide m-chlorophenyl-hydrazone; procedure, shortened: as §3
Pseudomonas aeruginosa [15] = assay: Antimicrobial activity against ampG deficient Pseudomonas aeruginosa PAO1 harboring pUCP24 conferring resistance to gentamycin after 16 to 20 hrs by broth microdilution method in presence of 120 uM carbonyl cyanide m-chlorophenyl-hydrazone; procedure, shortened: as §3
Pseudomonas aeruginosa [16] = assay: Antimicrobial activity against Pseudomonas aeruginosa isolate 1 obtained from cystic fibrosis patients after 16 to 20 hrs by broth microdilution method; procedure, shortened: as §4
Pseudomonas aeruginosa [17] = assay: Antimicrobial activity against Pseudomonas aeruginosa PAO1 after 16 to 20 hrs by broth microdilution method in presence of 120 uM carbonyl cyanide m-chlorophenyl-hydrazone; procedure, shortened: as §1
Pseudomonas aeruginosa [18] = assay: Antimicrobial activity against Pseudomonas aeruginosa PAK after 16 to 20 hrs by broth microdilution method; procedure, shortened: as §4
Pseudomonas aeruginosa [19] = assay: Antimicrobial activity against Pseudomonas aeruginosa isolate 9 obtained from cystic fibrosis patients after 16 to 20 hrs by broth microdilution method; procedure, shortened: as §2
Pseudomonas aeruginosa [20] = assay: Antimicrobial activity against Pseudomonas aeruginosa isolate 17 obtained from cystic fibrosis patients after 16 to 20 hrs by broth microdilution method; procedure, shortened: as §2
Pseudomonas aeruginosa [21] = assay: Antimicrobial activity against ampG, ampGh1 deficient Pseudomonas aeruginosa PAO1 after 16 to 20 hrs by broth microdilution method in presence of 120 uM carbonyl cyanide m-chlorophenyl-hydrazone; procedure, shortened: as §3
Pseudomonas aeruginosa [22] = assay: Antimicrobial activity against Pseudomonas aeruginosa isolate 13 obtained from cystic fibrosis patients after 16 to 20 hrs by broth microdilution method; procedure, shortened: as §4
Pseudomonas aeruginosa [23] = assay: Antimicrobial activity against Pseudomonas aeruginosa isolate 4 obtained from cystic fibrosis patients after 16 to 20 hrs by broth microdilution method; procedure, shortened: as §2
Pseudomonas aeruginosa [24] = assay: Antimicrobial activity against ampG deficient Pseudomonas aeruginosa PAO1 after 16 to 20 hrs by broth microdilution method in presence of 120 uM carbonyl cyanide m-chlorophenyl-hydrazone; procedure, shortened: as §3
Pseudomonas aeruginosa [25] = assay: Antimicrobial activity against Pseudomonas aeruginosa isolate 3 obtained from cystic fibrosis patients after 16 to 20 hrs by broth microdilution method in presence of 120 uM carbonyl cyanide m-chlorophenyl-hydrazone; procedure, shortened: as §3
Pseudomonas aeruginosa [26] = assay: Antimicrobial activity against Pseudomonas aeruginosa isolate 8 obtained from cystic fibrosis patients after 16 to 20 hrs by broth microdilution method; procedure, shortened: as §2
Pseudomonas aeruginosa [27] = assay: Antimicrobial activity against Pseudomonas aeruginosa isolate 4 obtained from cystic fibrosis patients after 16 to 20 hrs by broth microdilution method in presence of 120 uM carbonyl cyanide m-chlorophenyl-hydrazone; procedure, shortened: as §3
Pseudomonas aeruginosa [28] = assay: Antimicrobial activity against ampD, ampDh2, ampDh3 and ampG deficient Pseudomonas aeruginosa PAO1 harboring pZY0901 conferring resistance to gentamycin after 16 to 20 hrs by broth microdilution method; procedure, shortened: as §2
Pseudomonas aeruginosa [29] = assay: Antimicrobial activity against Pseudomonas aeruginosa isolate 11 obtained from cystic fibrosis patients after 16 to 20 hrs by broth microdilution method in presence of 120 uM carbonyl cyanide m-chlorophenyl-hydrazone; procedure, shortened: as §1
Pseudomonas aeruginosa [30] = assay: Antimicrobial activity against Pseudomonas aeruginosa isolate 10 obtained from cystic fibrosis patients after 16 to 20 hrs by broth microdilution method in presence of 120 uM carbonyl cyanide m-chlorophenyl-hydrazone; procedure, shortened: as §1
Pseudomonas aeruginosa [31] = assay: Antimicrobial activity against ampG deficient Pseudomonas aeruginosa PAO1 harboring pUCP24 conferring resistance to gentamycin after 16 to 20 hrs by broth microdilution method; procedure, shortened: as §2
Pseudomonas aeruginosa [32] = assay: Antimicrobial activity against Pseudomonas aeruginosa isolate 16 obtained from cystic fibrosis patients after 16 to 20 hrs by broth microdilution method; procedure, shortened: as §4

CC1(C)S[C@@H]2[C@H](NC(=O)[C@H](N)c3ccccc3)C(=O)N2[C@H]1C(=O)O [AMPICILLIN]
MIC (Pseudomonas aeruginosa [1]): 8 mg/L | MIC (Pseudomonas aeruginosa [2]): 32 mg/L (≈ 91.6 µM) | MIC (Pseudomonas aeruginosa [3]): 512 mg/L (≈ 1470 µM) | MIC (Pseudomonas aeruginosa [4]): 1020 mg/L (≈ 2930 µM) | MIC (Pseudomonas aeruginosa [5]): 512 mg/L | MIC (Pseudomonas aeruginosa [6]): 256 mg/L | MIC (Pseudomonas aeruginosa [7]): 256 mg/L (≈ 733 µM) | MIC (Pseudomonas aeruginosa [8]): 32 mg/L | MIC (Pseudomonas aeruginosa [9]): 1020 mg/L (≈ 2930 µM) | MIC (Pseudomonas aeruginosa [10]): 256 mg/L | MIC (Pseudomonas aeruginosa [11]): > 1020 mg/L | MIC (Pseudomonas aeruginosa [12]): 1020 mg/L (≈ 2930 µM) | MIC (Escherichia coli): 16 mg/L (≈ 45.8 µM) | MIC (Pseudomonas aeruginosa [13]): 64 mg/L (≈ 183 µM) | MIC (Pseudomonas aeruginosa [14]): 16 mg/L | MIC (Pseudomonas aeruginosa [15]): 32 mg/L | MIC (Pseudomonas aeruginosa [16]): 512 mg/L (≈ 1470 µM) | MIC (Pseudomonas aeruginosa [17]): 128 mg/L | MIC (Pseudomonas aeruginosa [18]): 512 mg/L (≈ 1470 µM) | MIC (Pseudomonas aeruginosa [19]): 512 mg/L (≈ 1470 µM) | MIC (Pseudomonas aeruginosa [20]): 512 mg/L (≈ 1470 µM) | MIC (Pseudomonas aeruginosa [21]): 32 mg/L | MIC (Pseudomonas aeruginosa [22]): > 1020 mg/L | MIC (Pseudomonas aeruginosa [23]): 512 mg/L (≈ 1470 µM) | MIC (Pseudomonas aeruginosa [24]): 32 mg/L | MIC (Pseudomonas aeruginosa [25]): 64 mg/L | MIC (Pseudomonas aeruginosa [26]): 256 mg/L (≈ 733 µM) | MIC (Pseudomonas aeruginosa [27]): 512 mg/L | MIC (Pseudomonas aeruginosa [28]): 1020 mg/L (≈ 2930 µM) | MIC (Pseudomonas aeruginosa [29]): 8 mg/L | MIC (Pseudomonas aeruginosa [30]): 8 mg/L | MIC (Pseudomonas aeruginosa [31]): 32 mg/L (≈ 91.6 µM) | MIC (Pseudomonas aeruginosa [32]): 16 mg/L (≈ 45.8 µM)
